Bioassay records from PubChem.
The list is not random: actives were taken first. Their share in the collection is about 2.3%.
TRPC4 act – opens the mouse TRPC4 cation channel; Q9QUQ5; 310,000 tested, 0.49% active; B-score at 10 µM; HEK293 TRPC4beta/mu-opioid, Fluo4 calcium fluorescence; active compounds read high;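 active means B-score above 5 SD of library B-scores, and initial fluorescence ratio not above library mean plus 5 SD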;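 further: positive B-score marks a calcium rise read as TRPC4 activation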
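Material: TRPC4beta and mu-opioid receptor HEK293 stable cells | Incubation: 45 min room-temperature Fluo4 loading, 110 s read | Detection: Kinetic Fluo4 calcium fluorescence | Measure: Integrated baseline-normalised fluorescence ratio, converted to per-well B score | Benchmarks: Low control buffer alone, high control maximal DAMGO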
TRPC4 inh – blocks the mouse TRPC4 cation channel; Q9QUQ5; 300,000 tested, 0.39% active; B-score at 10 µM; HEK293 TRPC4beta/mu-opioid, DAMGO-evoked Fluo4 calcium flux; active compounds read low;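 active means B-score over 3 SD under the library average, no early fluorescence shift, positive overall ratio signal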
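Material: HEK293 cells with stable TRPC4beta plus mu-opioid receptor expression / Probe or stimulus: DAMGO in two steps, submaximal then maximal / Compound: single concentration per test compound / Technique: kinetic Fluo4 fluorescence imaging of calcium influx / Read-out: per-well B score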
TRPC4 potent – allosterically enhances the mouse TRPC4 cation channel. B-score at 10 µM. 310,000 tested, 0.42% active. HEK293 TRPC4beta/mu-opioid, DAMGO EC20, Fluo-4 Ca2+ flux; active compounds read high. AID 2227;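 active means B-score of calcium response area above 5 SD of library B-scores, with initial fluorescence ratio within 5 SD of library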;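 further: B-score of integrated fluorescence ratio over time as area under calcium response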
TRPC6 activator – activators of mouse TRPC6 channel | Q61143 | HEK293-TRPC6 membrane potential dye fluorescence; active compounds read high | 310,000 tested, 0.13% active | B-score at 10 µM;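 active means B-score of the integrated fluorescence ratio above library mean plus 3 SD, and starting fluorescence ratio within library mean plus 5 SD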;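 further: higher score means more depolarization so channel activation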
TRPC6 inhibitor – blocks the mouse TRPC6 cation channel; Q61143; 310,000 tested, 1.1% active; B-score at 10 µM; HEK293-TRPC6, membrane potential dye, ACh-evoked depolarization; active compounds read low; AID 2553;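 active means B-score under library mean minus 3 SD, initial fluorescence not abnormally high, positive integrated signal ratio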;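 further: B-score derived from integrated fluorescence ratio over the kinetic read; more negative B-score means stronger inhibition of depolarization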
HEK293 TRPC6 ctr – parental HEK293 nonspecific activity of TRPC6 modulators; membrane potential signal change, % at 10 µM; shares compounds with TRPC6 inhibitor; membrane potential dye fluorescence; 2,400 tested, 51% active;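 active means membrane potential signal moves up or down beyond 5 SD from buffer-only wells, on both duplicate plates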
HEK293 MPD ctr 2 – second check of TRPC6 modulator effects in parental HEK293 cells; shares compounds with TRPC6 inhibitor; membrane potential dye fluorescence; after compound, maximal acetylcholine stimulation; inhibition, % at 10 µM; 2,400 tested, 14% active; AID 488926;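 active means membrane potential signal drops by more than 5 SD from the mean control signal, in both duplicate plates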;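 further: plate controls were acetylcholine ECmax control wells for no effect and buffer only wells for full effect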
TRPC4/MOR mod – mouse TRPC4 off-target activity of TRPC6 modulators | HEK293 TRPC4/mu-opioid, membrane potential fluorescence | shares compounds with TRPC6 inhibitor | percent change from control (negative = decrease, positive = increase), % at 10 µM | 2,400 tested, 69% active | AID 488927;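 active means membrane potential signal moved up or down beyond 5 SD of buffer control wells, in both duplicate plates, actives on both sides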;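 further: plate controls were assay buffer wells for no effect and DAMGO maximal-effect wells for full effect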
TRPC4 ctr inh 2 – second selectivity test of TRPC6 modulators against mouse TRPC4 | inhibition, % at 10 µM | shares compounds with TRPC6 inhibitor | 2,400 tested, 55% active | AID 488928 | HEK293 TRPC4/mu-opioid, membrane potential dye fluorescence; stimulated with maximal-effect DAMGO;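 active means drop in membrane potential signal beyond 5 SD of the control wells in both duplicate plates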;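 further: TRPC4 counter screen for TRPC6 hits run under conditions tuned for TRPC6 not TRPC4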
TRPC6 block conf – confirmation of mouse TRPC6 inhibitors; shares compounds with TRPC6 inhibitor; HEK293-TRPC6, membrane potential dye, ACh-evoked depolarization; inhibition, % at 10 µM; 3,300 tested, 43% active;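 active means fluorescence ratio falls more than 5 SD below the full-stimulation control mean, in both duplicate runs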;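 further: integrated fluorescence ratio of peak minus minimum over baseline after agonist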
TRPC6 act conf – mouse TRPC6 activator confirmation; 2,800 tested, 11% active; activation, % at 10 µM; shares compounds with TRPC6 inhibitor; HEK293-TRPC6 membrane potential dye fluorescence, FDSS;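 active means ratio signal rise beyond 5 SD above unstimulated control wells' mean, seen in both duplicate runs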;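 further: plate controls were buffer EC0 wells for no effect and acetylcholine ECmax response for full effect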
* = called active by the depositor.

Screening CC(C)Oc1cccc(C(=O)C2CCCN(C(=O)CCc3cnn(C)c3)C2)c1 (stereo not given) returned TRPC4 act inactive, TRPC4 inh inactive, TRPC4 potent inactive, TRPC6 activator inactive and TRPC6 inhibitor inactive.
For COc1ccc2c(C)c(CC(=O)N3CCN(C(=O)C4COc5ccccc5O4)CC3)c(=O)oc2c1 (stereo not given) the results were TRPC4 act inactive, TRPC4 inh inactive, TRPC4 potent inactive, TRPC6 activator inactive, TRPC6 inhibitor -5.33*, HEK293 TRPC6 ctr 238.5%*, HEK293 MPD ctr 2 inactive, TRPC4/MOR mod 43.5%*, TRPC4 ctr inh 2 inactive and TRPC6 block conf inactive.
Screening COc1ccc(NC(=S)N(CCCN2CCC(C)CC2)Cc2cccs2)cc1Cl returned TRPC4 act inactive, TRPC4 inh inactive, TRPC4 potent inactive, TRPC6 activator inactive, TRPC6 inhibitor -5.99*, HEK293 TRPC6 ctr inactive, HEK293 MPD ctr 2 inactive, TRPC4/MOR mod inactive, TRPC4 ctr inh 2 84.5%*, TRPC6 block conf 48.5%* and TRPC6 act conf inactive.
For CCCCOc1ccc(C(=O)OC2CC(C)N(C)CC2C)cc1 (stereo not given) the results were TRPC4 act inactive, TRPC4 inh inactive, TRPC4 potent inactive, TRPC6 activator 15.1*, TRPC6 inhibitor inactive, HEK293 TRPC6 ctr 253.0%*, HEK293 MPD ctr 2 inactive, TRPC4/MOR mod 49.5%*, TRPC4 ctr inh 2 47.5%*, TRPC6 block conf inactive and TRPC6 act conf 120.0%*.
`COc1cccc(-n2nnnc2SCC(=O)Nc2ccc(NC(C)=O)cc2)c1` gave TRPC4 act inactive, TRPC4 inh inactive, TRPC4 potent inactive, TRPC6 activator inactive and TRPC6 inhibitor inactive.
Cc1cccc(N2CCN(C(=O)C3COc4ccccc4O3)CC2)c1C (stereo not given) was read as TRPC4 act inactive, TRPC4 inh inactive, TRPC4 potent inactive, TRPC6 activator inactive, TRPC6 inhibitor -5.07*, HEK293 TRPC6 ctr inactive, HEK293 MPD ctr 2 inactive, TRPC4/MOR mod inactive, TRPC4 ctr inh 2 inactive and TRPC6 block conf 42.5%*.
Screening Cc1cc(F)ccc1S(=O)(=O)N1CCCOC1CNC(=O)C(=O)NCCCN1CCOCC1 (stereo not given) returned TRPC4 act inactive, TRPC4 inh inactive, TRPC4 potent inactive, TRPC6 activator inactive and TRPC6 inhibitor inactive.
`CCN1CCN(c2nc3c(c(=O)[nH]c(=O)n3C)n2CCCc2ccccc2)CC1` gave TRPC4 act inactive, TRPC4 inh inactive, TRPC4 potent inactive, TRPC6 activator inactive and TRPC6 inhibitor inactive.
For COc1ccc(CC(=O)Nc2cc(Cl)ccc2N2CCCC2)cc1 the results were TRPC4 act inactive, TRPC4 inh inactive, TRPC4 potent inactive, TRPC6 activator inactive and TRPC6 inhibitor inactive.
Screening CCOC(=O)N1CCC(N2Cc3cccc(C(=O)N4CCN(c5cccc(Cl)c5)CC4)c3C2=O)CC1 returned TRPC4 act inactive, TRPC4 inh inactive, TRPC4 potent inactive, TRPC6 activator inactive, TRPC6 inhibitor -6.31*, HEK293 TRPC6 ctr 100.5%*, HEK293 MPD ctr 2 inactive, TRPC4/MOR mod 21.5%*, TRPC4 ctr inh 2 inactive and TRPC6 block conf 42.5%*.
`CN(C(=O)COC(=O)c1nn(C)c(=O)c2ccccc12)c1c(N)n(Cc2ccccc2)c(=O)[nH]c1=O` gave TRPC4 act inactive, TRPC4 inh inactive, TRPC4 potent inactive, TRPC6 activator inactive and TRPC6 inhibitor inactive.
